Test results from ChEMBL document CHEMBL1141003, “Carbon analogs of antifungal dioxane-triazole derivatives: synthesis and in vitro activities” (Bioorg Med Chem Lett, 2008).
Values after ≈ are worked out from the molar mass of the structure shown.

Tests used:
Candida albicans [1] = assay: Antimicrobial activity against Candida albicans TIMM 3164 by broth microdilution method; assay type: functional
Method in brief: (§1)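 MICs were determined by NCCLS-guideline broth microdilution in RPMI1640 medium at 35 °C against Candida strains.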

Aspergillus flavus = assay: Antimicrobial activity against Aspergillus flavus SANK 18497 by broth microdilution method
Nakaseomyces glabratus = assay: Antimicrobial activity against Candida glabrata ATCC 90030 by broth microdilution method; assay type: functional; method in brief: as §1
Candida albicans [2] = assay: Antimicrobial activity against Candida albicans ATCC 24433 by broth microdilution method; assay type: functional; method in brief: as §1
Candida albicans [3] = assay: Antimicrobial activity against Candida albicans SANK 51486 by broth microdilution method; assay type: functional; method in brief: as §1
Aspergillus fumigatus [4] = assay: Antimicrobial activity against Aspergillus fumigatus ATCC 26430 by broth microdilution method
Aspergillus fumigatus [5] = assay: Antimicrobial activity against Aspergillus fumigatus SANK 10569 by broth microdilution method; assay type: functional
Method in brief: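 Broth microdilution following NCCLS guidelines. Aspergillus strains incubated at 30 °C in RPMI1640 medium. The MIC was read as the endpoint.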

Cryptococcus neoformans = assay: Antimicrobial activity against Cryptococcus neoformans TIMM 1855 by broth microdilution method; assay type: functional
Method in brief: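 NCCLS broth microdilution MIC determination at 35 °C for Cryptococcus neoformans.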

Candida albicans [6] = assay: Antimicrobial activity against Candida albicans ATCC 64550 by broth microdilution method; assay type: functional; method in brief: as §1
Candida tropicalis = assay: Antimicrobial activity against Candida tropicalis ATCC 750 by broth microdilution method; assay type: functional; method in brief: as §1
Candida parapsilosis = assay: Antimicrobial activity against Candida parapsilosis ATCC 90018 by broth microdilution method; assay type: functional; settings: Lodderomyces parapsilosis; method in brief: as §1
Pichia kudriavzevii = assay: Antimicrobial activity against Candida krusei ATCC 6258 by broth microdilution method; assay type: functional; method in brief: as §1
Mus musculus = assay: Toxicity in ddY mouse at 500 mg/kg, po once daily for 4 days; settings: in vivo, 96 h
Candida albicans [7] = assay: Antimicrobial activity against Candida albicans 427 infected ddY mouse assessed as survival at 20 mg/kg, ip administered after 1 hr, 4 hrs, 24 hrs of infection; assay type: functional; settings: route intraperitoneal
Method in brief: (§2)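 ddY mice (n = 10) infected systemically by intravenous injection of C. albicans 427, 5.5 × 10⁶ CFU/mouse. Treatment 20 mg/kg/administration, given 1, 4 and 24 h after infection, orally or ip as per line. Survival recorded 21 days after administration.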

Candida albicans [8] = assay: Antimicrobial activity against Candida albicans 427 infected ddY mouse assessed as survival at 20 mg/kg, po administered after 1 hr, 4 hrs, 24 hrs of infection; assay type: functional; method in brief: as §2
Candida albicans [9] = assay: Antimicrobial activity against Candida albicans 427 infected ddY mouse assessed as survival rate at 20 mg/kg, po administered after 1 hr, 4 hrs, 24 hrs of infection; assay type: functional; method in brief: as §2

SMILES	MIC (Candida albicans [1]) [µg/mL]	MIC (Aspergillus flavus) [µg/mL]	MIC (Nakaseomyces glabratus) [µg/mL]	MIC (Candida albicans [2]) [µg/mL]	MIC (Candida albicans [3]) [µg/mL]	MIC (Aspergillus fumigatus [4]) [µg/mL]	MIC (Aspergillus fumigatus [5]) [µg/mL]	MIC (Cryptococcus neoformans) [µg/mL]	MIC (Candida albicans [6]) [µg/mL]	MIC (Candida tropicalis) [µg/mL]	MIC (Candida parapsilosis) [µg/mL]	MIC (Pichia kudriavzevii) [µg/mL]	Activity (Mus musculus)	Survival (Candida albicans [7]) [days]	Survival (Candida albicans [8]) [days]	Activity (Candida albicans [9]) [%]
C[C@@H](S[C@H]1CO[C@H](/C=C/C=C/c2ccc(C(F)(F)F)cc2)OC1)[C@](O)(Cn1cncn1)c1ccc(F)cc1F.O=C(O)C(=O)O	0.125	0.5	1	0.125	0.016	0.25	0.25	0.016	1	0.125	0.063	0.25				
C[C@@H](S[C@H]1CO[C@H](/C=C/C=C/C=C/c2ccc(C(F)(F)F)cc2)OC1)[C@](O)(Cn1cncn1)c1ccc(F)cc1F.O=C(O)C(=O)O	1	4	> 4	0.25	0.031	2	2	0.5	> 4	2	0.25	1				
C[C@@H](C[C@H]1CO[C@H](/C=C/c2ccc(C(F)(F)F)cc2)OC1)[C@](O)(Cn1cncn1)c1ccc(F)cc1F.O=C(O)C(=O)O	0.016	0.5	1	0.031	≤ 0.008	0.25	0.25	0.016	1	0.125	0.031	0.063				
C[C@@H](C[C@H]1CO[C@H](/C=C/C=C/C=C/c2ccc(C(F)(F)F)cc2)OC1)[C@](O)(Cn1cncn1)c1ccc(F)cc1F.O=C(O)C(=O)O	0.125	1	2	0.125	0.031	0.5	0.5	0.125	0.5	0.25	0.125	0.25				
C[C@@H](C[C@H]1CO[C@H](c2ccc(C(F)(F)F)cc2)OC1)[C@](O)(Cn1cncn1)c1ccc(F)cc1F.O=C(O)C(=O)O	0.016	1	1	0.016	≤ 0.008	0.25	0.25	0.031	0.5	0.125	0.016	0.125				
C[C@@H](S[C@H]1CO[C@H](c2ccc(C(F)(F)F)cc2)OC1)[C@](O)(Cn1cncn1)c1ccc(F)cc1F	0.063 (≈ 0.122 µM)	2 (≈ 3.88 µM)	1 (≈ 1.94 µM)	0.016 (≈ 0.031 µM)	≤ 0.008	1 (≈ 1.94 µM)	1 (≈ 1.94 µM)	0.031 (≈ 0.0601 µM)	1 (≈ 1.94 µM)	0.5 (≈ 0.97 µM)	0.031 (≈ 0.0601 µM)	0.25 (≈ 0.485 µM)				
C[C@@H](C[C@H]1CO[C@H](/C=C/C=C/c2ccc(C(F)(F)F)cc2)OC1)[C@](O)(Cn1cncn1)c1ccc(F)cc1F.O=C(O)C(=O)O	0.016	0.5	1	0.016	≤ 0.008	0.125	0.125	0.016	0.5	0.125	0.031	0.063	Non-toxic	21	21	
C[C@@H](S[C@H]1CO[C@H](/C=C/c2ccc(C(F)(F)F)cc2)OC1)[C@](O)(Cn1cncn1)c1ccc(F)cc1F	0.125 (≈ 0.231 µM)	1 (≈ 1.85 µM)	1 (≈ 1.85 µM)	0.063 (≈ 0.116 µM)	0.016 (≈ 0.0295 µM)	0.25 (≈ 0.462 µM)	0.25 (≈ 0.462 µM)	0.016 (≈ 0.0295 µM)	2 (≈ 3.69 µM)	0.031 (≈ 0.0572 µM)	0.031 (≈ 0.0572 µM)	0.25 (≈ 0.462 µM)				
OC(Cn1cncn1)(Cn1cncn1)c1ccc(F)cc1F [FLUCONAZOLE]	> 4	> 4	> 4	0.5 (≈ 1.63 µM)	0.25 (≈ 0.816 µM)	> 4	> 4	> 4	> 4	2 (≈ 6.53 µM)	0.5 (≈ 1.63 µM)	> 4				60
CCC(C)n1ncn(-c2ccc(N3CCN(c4ccc(OCC5COC(Cn6cncn6)(c6ccc(Cl)cc6Cl)O5)cc4)CC3)cc2)c1=O (centres undefined) [ITRACONAZOLE]	0.25 (≈ 0.354 µM)	0.5 (≈ 0.709 µM)	1 (≈ 1.42 µM)	0.125 (≈ 0.177 µM)	0.031 (≈ 0.0439 µM)	0.25 (≈ 0.354 µM)	0.25 (≈ 0.354 µM)	0.25 (≈ 0.354 µM)	1 (≈ 1.42 µM)	0.5 (≈ 0.709 µM)	0.125 (≈ 0.177 µM)	0.5 (≈ 0.709 µM)				
